# Bioassay records as filed in PubChem BioAssay.
# An excerpt weighted towards active compounds, which were near 4.6% of everything screened.
# GPR7 antagonist – GPR7 receptor antagonists, primary screen, cell-based, fluorescence, single concentration | AID 1861, 2009 | inhibition, % at 4.4 µM | 1.1% of 290,000 active | GPR7-expressing cells, fluorescence antagonist assay | Neuropeptides B/W receptor type 1 (Homo sapiens), P48145; in the data active means inhibition above about 16%, passing the limit was not always enough;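 further: cells stimulated with the agonist NPW; 0% = agonist with vehicle and 100% = vehicle without agonist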
# Target sequence (P48145 whole entry, looked up): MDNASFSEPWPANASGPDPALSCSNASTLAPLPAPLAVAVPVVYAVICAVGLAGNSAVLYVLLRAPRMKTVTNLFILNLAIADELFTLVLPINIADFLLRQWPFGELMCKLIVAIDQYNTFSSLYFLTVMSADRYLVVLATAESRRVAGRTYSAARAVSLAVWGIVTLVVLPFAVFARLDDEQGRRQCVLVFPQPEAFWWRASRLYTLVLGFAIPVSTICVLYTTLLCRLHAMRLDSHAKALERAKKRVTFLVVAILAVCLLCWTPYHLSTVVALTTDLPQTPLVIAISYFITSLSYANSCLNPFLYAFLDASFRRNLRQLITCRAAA
# TAAR1 ag – human TAAR1 agonists, primary screen, Fluo-8 calcium fluorescence, CHO RD-HGA16 cells; Trace amine-associated receptor 1 (Homo sapiens), Q96RJ0; vehicle wells 0%, saturating PEA agonist 100%; activation, % at 3 µM; 0.99% of 360,000 active; AID 624467, 2012;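 active means activation above the mean activation of all test compounds in the run plus 3 SD, cut at about 38% in these data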
# Target sequence (Q96RJ0 whole entry, looked up): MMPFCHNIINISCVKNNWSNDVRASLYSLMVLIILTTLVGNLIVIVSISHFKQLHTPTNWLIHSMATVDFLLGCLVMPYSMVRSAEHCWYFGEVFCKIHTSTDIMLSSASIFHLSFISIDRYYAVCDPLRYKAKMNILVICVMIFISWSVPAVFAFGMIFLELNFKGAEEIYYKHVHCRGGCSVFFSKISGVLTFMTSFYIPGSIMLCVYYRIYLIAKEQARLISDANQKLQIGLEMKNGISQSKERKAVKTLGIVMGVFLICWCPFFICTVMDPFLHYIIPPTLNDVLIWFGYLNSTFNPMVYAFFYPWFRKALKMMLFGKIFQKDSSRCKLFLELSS
#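 System: CHO-derived RD-HGA16 cells with stable Gα16 and human TAAR1. Times: 17-24 h plating, Fluo-8 75 min 37 °C, 30 min RT. Measured by: calcium-sensitive Fluo-8 signal, excitation 470-495, emission 515-575 nm. Read-out basis: % activation relative to PEA EC100 response. Control set: DMSO and PEA EC100. Repeats: no replicates (n 1).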
# OX1R antag-1 – OX1R (HCRTR1) antagonists, primary screen, fluorescence, CHO/OX1R cells, Fluo-8 calcium, orexin A; inhibition, % at 5 µM; 0.43% of 330,000 active; Orexin/Hypocretin receptor type 1 (Homo sapiens), O43613; Fluo-8 calcium fluorescence;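 active means inhibition above its plate's threshold, mean inhibition of all tested compounds on the plate plus 3 SD, cut at about 37% in these data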;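 further: 0% = orexin A challenge wells and 100% = SB-334867-A antagonist wells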
# CHO parental Ca – ATP-evoked calcium signal inhibitors, parental CHO, primary screen, counter-screen for OX1R antagonist project, cell-based, fluorescence, Fluo-8 calcium dye. parental CHO-K1, ATP-induced calcium, Fluo-8 fluorescence. inhibition, % at 5.6 µM. 0.63% of 330,000 active. AID 463079, 2010;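 active means inhibition above that plate's mean sample inhibition plus 3 SD, cut at about 26% in these data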;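 further: 0% = ATP-challenged DMSO wells and 100% = DMSO wells without ATP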
#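 Assay system: untransfected parental CHO cell line. Also added: ATP agonist challenge. Dosing: one dose, 5.6 µM nominal. Measured by: Fluo-8 fluorescence. Read-out: % inhibition. Benchmarks: ATP wells versus no-ATP DMSO wells. Repeats: no replicates.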
# OX1R antag-2 – antagonists of human orexin 1 receptor (OX1R) | Orexin/Hypocretin receptor type 1 (Homo sapiens), O43613 | OX1R-expressing cells, FRET antagonist read-out | inhibition, % at 6.6 µM | 1.8% of 330,000 active | AID 485270, 2010; in the data active means inhibition mostly above about 38%, no sharp cut-off; inactive means mostly below about 40%;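 further: 0% = agonist challenge alone and 100% = reference antagonist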
# TAAR1 antagonist – human TAAR1 antagonists, primary screen, Fluo-8 calcium fluorescence, CHO RD-HGA16 cells. Trace amine-associated receptor 1 (Homo sapiens), Q96RJ0. antagonist. inhibition, % at 3 µM. 1.5% of 360,000 active;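 active means inhibition above a per-plate cutoff, the mean inhibition of test compounds on that plate plus 3 SD, cut at about 49% in these data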;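 further: 0% = DMSO plus EC80 beta-PEA response and 100% = DMSO alone without agonist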
#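 System: RD-HGA16 CHO cells with stable hTAAR1 and Gα16 | Probe or stimulus: EC80 β-phenethylamine stimulus | Dosing: 3 µM, single point | Times: Dye loading 75 min at 37 °C, then 30 min room temperature | Measured by: Fluo-8 calcium-sensitive fluorescence | Read-out basis: % inhibition of agonist calcium response | Replicates: n of 1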
# GPR7 antag cf – GPR7 receptor antagonists, confirmation, cell-based, fluorescence, single concentration. shares compounds with GPR7 antagonist. GPR7-expressing cells, calcium fluorescence antagonist mode. inhibition, % at 4.4 µM. 52% of 2,400 active; in the data active means inhibition above about 24%;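 further: stimulated with the GPR7 agonist NPW; 0% = agonist plus vehicle and 100% = vehicle alone without agonist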
# MCHR1 antag – MCHR1 antagonists in cells, counter-screen for GPR7 antagonist project, cell-based, fluorescence, human; MCHR1-expressing cells, fluorescence antagonist assay; inhibition, % at 4.4 µM; 62% of 2,400 active; shares compounds with GPR7 antagonist; AID 2148, 2009; in the data active means inhibition above about 22%;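 further: 0% = vehicle with agonist and 100% = vehicle without agonist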
# * hit, by the source's call; · = not tested or not shown.
SMILES,GPR7 antagonist,TAAR1 ag,OX1R antag-1,CHO parental Ca,OX1R antag-2,TAAR1 antagonist,GPR7 antag cf,MCHR1 antag
CCCc1cc(=O)oc2cc(OCC(=O)N3CCC(C(N)=O)CC3)ccc12,23*,2,-4,-9,11,-22,11,0
COc1cc(C(=O)C(=O)N2CCN(c3ccc(C)cc3)CC2)cc2ccccc12,·,0,·,·,·,-3,·,·
O=C(NCc1ccc(F)cc1)C(=O)NCC1CCCN1S(=O)(=O)c1ccccc1 (centres undefined),·,-1,-37,-19,18,-6,·,·
Cc1nc2c(c(C)nn2-c2ccccc2)c(C)c1CCC(=O)NCCCOC(C)C,5,-2,-35,-14,0,-3,·,·
CCOc1ccc(NC(=O)c2ccc3c(=O)n(-c4ccc(OC)cc4OC)c(=S)[nH]c3c2)cc1,24*,31,-6,16,6,27,44*,65*
Cc1nc([N+](=O)[O-])cn1CC(=O)c1ccccc1,-19,1,-6,2,21,-13,·,·
O=C(Nc1ccc2oc(-c3cccnc3)nc2c1)c1ccco1,-12,5,-16,-15,32,19,·,·
COCCN1Cc2cccc(C(=O)Nc3ccc(S(=O)(=O)N4CCCCC4)cc3)c2C1=O,24*,13,-2,12,4,-11,-7,-9
C/C(=N\NC(=O)Cc1ccc([N+](=O)[O-])cc1)c1cccnc1,23*,1,·,·,·,-22,0,16
O=C(CSc1cccc(C(F)(F)F)c1)N1CCN(S(=O)(=O)c2ccccc2)CC1,34*,15,-7,-6,13,6,3,6
CCOC(=O)c1c(NC(=O)c2cccnc2)sc(C(C)=O)c1C,23*,3,-12,-12,13,6,-1,-4
c1ccc2c(-c3ccncc3)c[nH]c2c1,23*,17,12,-3,21,-4,-18,12
Cc1c(Cl)sn(-c2ccc(Cl)cc2)c1=O,25*,12,·,·,·,61*,73*,91*
CN(CCc1ccccn1)C(=S)Nc1ccc(Cl)c(Cl)c1,-2,31,-28,-29,24,0,·,·
CCCCCCN1C=CC(=C/C=C(\C#N)C(=O)OCC)C=C1,30*,114*,99*,74*,18,60*,47*,64*
CCOC(=O)CNC(=S)N(CCCN1CCCCC1)Cc1cccs1,35*,0,-9,-9,4,4,9,16
CN(C)c1ccc(/C=C(\NC(=O)c2ccccc2)C(=O)NCCCn2ccnc2)cc1,-11,-1,-1,-5,40*,19,·,·
O=C(N/C(=C\c1cccc([N+](=O)[O-])c1)C(=O)N1CCOCC1)c1ccc([N+](=O)[O-])cc1,23*,2,-5,-7,24,-7,1,-2
CCOC(=O)c1cnc2ccc(OCC)cc2c1N1CCN(C)CC1,-6,-1,-27,-15,28,11,·,·
COc1cc(OC)cc(C(=O)N2CCCC(Nc3ccc(F)cc3)C2)c1 (centres undefined),28*,-1,-40,-18,16,-11,-15,-11
COc1ccc(-n2c(C)cc(C(=O)COc3ccc(-n4cnnn4)cc3)c2C)cc1,28*,1,-10,-2,1,-1,12,24*
c1ccc(-c2noc(-c3cccc4ccccc34)n2)nc1,-8,25,-9,-36,66*,-8,·,·
Cc1c2c(nc3ccccc13)OCC2,7,13,·,·,·,32,·,·
Cc1cc(C)c2nc(NC(=O)c3cccc(S(=O)(=O)N4CCc5ccccc54)c3)sc2c1,6,-1,-5,-6,17,15,·,·
C#CCNC(=O)c1cc2cccnc2nc1N,·,0,·,·,·,1,·,·
SMILES,GPR7 antagonist,TAAR1 ag,OX1R antag-1,CHO parental Ca,OX1R antag-2,TAAR1 antagonist,GPR7 antag cf,MCHR1 antag
CC(=O)N1CCOCC1c1cc(C(=O)Nc2ccccc2)no1 (centres undefined),·,2,·,·,·,2,·,·
Cc1ccccc1-n1c(=S)[nH]c2nc3c(cc2c1=O)COC(C)(C)C3,-2,3,-16,-6,2,-19,·,·
Cc1ccc(-c2cc(C(F)F)n3ncc(C(=O)N4CCN5CCCC5C4)c3n2)cc1 (centres undefined),-15,-2,-32,-28,28,-6,·,·
COc1ccc(C(CNC(=O)c2ccc(-c3ccccc3Cl)o2)N2CCCC2)cc1 (centres undefined),·,42*,·,·,·,-11,·,·
COc1cc(C(C(=O)NC2CCCC2)N(Cc2ccco2)C(=O)c2snc(C(N)=O)c2N)cc(OC)c1OC (centres undefined),-14,10,-28,-20,23,16,·,·
CCN(CC)c1ccc(S(=O)(=O)N2CCOCC2)cc1NC(=O)CNCc1ccccc1,24*,1,-1,-10,9,-3,31*,29*
CNS(=O)(=O)c1cc(C(=O)NCc2ccco2)ccc1Cl,-5,2,-11,-11,22,-1,·,·
COc1ccc(F)cc1C(=O)C1CCCN(Cc2cn(C)c3ccccc23)C1 (centres undefined),24*,7,-13,-11,29,-14,33*,30*
O=C(Nc1ccc(Cl)c(Cl)c1)Nc1ccon1,35*,23,11,13,-1,14,35*,65*
C=CCn1c(O)c(N=Nc2ccccc2[N+](=O)[O-])c2ccccc21,·,2,·,·,·,-33,·,·
Cc1cccc(N(CC(=O)NC2CCCCC2)C(=O)CCCC(=O)Nc2ccccn2)c1C,29*,0,-24,-15,2,0,21,12
Oc1[nH]c2ccccc2c1N=NC(=S)N1CCOCC1,-22,·,-10,9,20,·,·,·
CC(=O)Oc1ccc(CN2C(=O)C(CCc3ccccc3)ON=C2c2cnccn2)cc1 (centres undefined),·,10,·,·,·,25,·,·
CCOc1ccc(/C=C2\SC(=S)NC2=O)cc1OC,-20,0,-21,2,46,3,·,·
O=C(NC1CCCC1)C(c1ccccc1)N(Cc1ccc(F)cc1)C(=O)c1csnn1 (centres undefined),5,-4,-29,-30,20,14,·,·
